Results as given in ChEMBL document CHEMBL1124486, “Antimalarial activity of new water-soluble dihydroartemisinin derivatives. 2. Stereospecificity of the ether side chain” (J Med Chem, 1989).
Converted amounts (≈) assume the structure as drawn.

Columns and labels:
Plasmodium berghei [1] = assay: Cures in Plasmodium berghei infected mice (Mus musculus) after 3 days at 20 mg/kg; cured 1 of 5; assay type: functional
Plasmodium berghei [2] = assay: Cures in Plasmodium berghei infected mice (Mus musculus) after 3 days at 320 mg/kg; cured 5 of 5; assay type: functional
Plasmodium berghei [3] = assay: Cures in Plasmodium berghei infected mice (Mus musculus) after 3 days at 80 mg/kg; […]; assay type: functional
Plasmodium berghei [4] = assay: Increased mean survival time (>12-14 days) in Plasmodium berghei infected mice (Mus musculus) after 3 days at 20 mg/kg; active in 4 of /5; assay type: functional
Plasmodium falciparum [5] = assay: In vitro antimalarial activity against Plasmodium falciparum W-2 Indochina; assay type: functional, organism-based
In short: (§1)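 [³H]hypoxanthine uptake assay. Compound was dissolved in DMSO and 70% ethanol, diluted in RPMI 1640 with 10% human plasma, then tested over (1.56-100) × 10⁻⁹ M. Parasites (0.5% parasitemia, 1% hematocrit) were incubated 24 h with compound, then [³H]hypoxanthine was added and incubation continued 18 h. Cells were harvested and counted by scintillation. IC50 came from nonlinear regression of concentration-response data.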

Plasmodium falciparum [6] = assay: In vitro antimalarial activity against Plasmodium falciparum D6 (Sierra Leone); assay type: functional, organism-based; in short: as §1
Plasmodium berghei [7] = assay: Increased mean survival time (>12-14 days) in Plasmodium berghei infected mice (Mus musculus) after 3 days at 80 mg/kg; active in 1 of 5; assay type: functional
Plasmodium berghei [8] = assay: Cures in Plasmodium berghei infected mice (Mus musculus) after 3 days at 640 mg/kg; cured 4 of 5; assay type: functional
Plasmodium berghei [9] = assay: Increase in mean survival time (>12-14 days) in Plasmodium berghei infected mice (Mus musculus) after 3 days at 80 mg/kg; active in 1 of 5; assay type: functional
Plasmodium berghei [10] = assay: Cures in Plasmodium berghei infected mice (Mus musculus) after 3 days at 160 mg/kg; cured 1 of 5; assay type: functional
Plasmodium berghei [11] = assay: Cures in Plasmodium berghei infected mice (Mus musculus) after 3 days at 80 mg/kg; cured 2 of 5; assay type: functional
Plasmodium berghei [12] = assay: Increased mean survival time (>12-14 days) in P berghei infected mice (Mus musculus) after 3 days at 80 mg/kg; active in 3 of 5; assay type: functional
Plasmodium berghei [13] = assay: Cures in Plasmodium berghei infected mice (Mus musculus) after 3 days at 20 mg/kg; cured 0 of 5; assay type: functional
Plasmodium berghei [14] = assay: Cures in Plasmodium berghei infected mice (Mus musculus) after 3 days at 80 mg/kg; cured 1 of 5; assay type: functional
Plasmodium berghei [15] = assay: Increased mean survival time (>12-14 days) in Plasmodium berghei infected mice (Mus musculus) after 3days at 20 mg/kg; active in 2 of 5; assay type: functional
Plasmodium berghei [16] = assay: Cures in Plasmodium berghei infected mice (Mus musculus) after 3 days at 160 mg/kg; cured 5 of 5; assay type: functional
Plasmodium berghei [17] = assay: Cures in Plasmodium berghei infected mice (Mus musculus) after 3 days at 640 mg/kg; cured 5 of 5; assay type: functional
Plasmodium berghei [18] = assay: Increased mean survival time (>12-14 days) in P berghei infected mice (Mus musculus) after 3 days at 80 mg/kg; active in 5 of 5; assay type: functional
Plasmodium berghei [19] = assay: Cures in Plasmodium berghei infected mice (Mus musculus) after 3 days at 320 mg/kg; cured 3 of 5; assay type: functional
Plasmodium berghei [20] = assay: Cures in Plasmodium berghei infected mice (Mus musculus) after 3 days at 80 mg/kg; cured 0 of 5; assay type: functional

Compound: COC(=O)C[C@H](C)O[C@H]1O[C@@H]2O[C@@]3(C)CC[C@H]4[C@H](C)CC[C@@H]([C@H]1C)[C@@]24OO3
- No. of mice cured (Plasmodium berghei [1]): 1
- No. of mice cured (Plasmodium berghei [2]): 5
- No. of mice cured (Plasmodium berghei [3]): 5
- No. of mice survived (Plasmodium berghei [4]): 4
- IC50 (Plasmodium falciparum [5]): 0.48 ng/mL (≈ 1.25 nM)
- IC50 (Plasmodium falciparum [6]): 1.91 ng/mL (≈ 4.97 nM)

Compound: C[C@H]1[C@@H](OC[C@H](C)C(=O)O)O[C@@H]2O[C@@]3(C)CC[C@H]4[C@H](C)CC[C@@H]1[C@@]24OO3
- IC50 (Plasmodium falciparum [5]): 8.33 ng/mL (≈ 22.5 nM)
- IC50 (Plasmodium falciparum [6]): 28.7 ng/mL (≈ 77.5 nM)

Compound: C[C@H]1[C@@H](O[C@@H](C)CC(=O)O)O[C@@H]2O[C@@]3(C)CC[C@H]4[C@H](C)CC[C@@H]1[C@@]24OO3
- IC50 (Plasmodium falciparum [5]): 7.43 ng/mL (≈ 20.1 nM)
- IC50 (Plasmodium falciparum [6]): 15 ng/mL (≈ 40.6 nM)

Compound: C[C@H]1[C@@H](OC[C@@H](C)C(=O)O)O[C@@H]2O[C@@]3(C)CC[C@H]4[C@H](C)CC[C@@H]1[C@@]24OO3
- IC50 (Plasmodium falciparum [5]): 5.32 ng/mL (≈ 14.4 nM)
- IC50 (Plasmodium falciparum [6]): 22.2 ng/mL (≈ 60 nM)

Compound: CC1=CO[C@@H]2O[C@]3(C)CC[C@H]4[C@H](C)CC[C@@H]1[C@@]24OO3 [ANHYDRODIHYDROARTEMISININ]
- No. of mice survived (Plasmodium berghei [7]): 1
- No. of mice cured (Plasmodium berghei [8]): 4
- No. of mice survived (Plasmodium berghei [3]): 2
- No. of mice survived (Plasmodium berghei [9]): 1
- No. of mice cured (Plasmodium berghei [10]): 1
- IC50 (Plasmodium falciparum [5]): 0.43 ng/mL (≈ 1.61 nM)
- IC50 (Plasmodium falciparum [6]): 0.83 ng/mL (≈ 3.12 nM)
- No. of mice cured (Plasmodium berghei [11]): 2

Compound: COC(=O)[C@H](C)CO[C@H]1O[C@@H]2O[C@@]3(C)CC[C@H]4[C@H](C)CC[C@@H]([C@H]1C)[C@@]24OO3
- No. of mice survived (Plasmodium berghei [12]): 3
- No. of mice cured (Plasmodium berghei [13]): 0
- No. of mice cured (Plasmodium berghei [2]): 5
- No. of mice cured (Plasmodium berghei [14]): 1
- No. of mice survived (Plasmodium berghei [15]): 2
- IC50 (Plasmodium falciparum [5]): 0.057 ng/mL (≈ 0.148 nM)
- IC50 (Plasmodium falciparum [6]): 2.15 ng/mL (≈ 5.59 nM)

Compound: C[C@@H]1CC[C@H]2[C@@H](C)C(=O)O[C@@H]3O[C@@]4(C)CC[C@@H]1[C@]32OO4 [ARTEMISININ]
- No. of mice survived (Plasmodium berghei [12]): 3
- No. of mice cured (Plasmodium berghei [16]): 5
- No. of mice cured (Plasmodium berghei [13]): 0
- No. of mice cured (Plasmodium berghei [17]): 5
- No. of mice survived (Plasmodium berghei [15]): 2
- IC50 (Plasmodium falciparum [5]): 2.6 ng/mL (≈ 9.21 nM)
- IC50 (Plasmodium falciparum [6]): 2.35 ng/mL (≈ 8.32 nM)
- No. of mice cured (Plasmodium berghei [11]): 2

Compound: COC(=O)C[C@@H](C)O[C@H]1O[C@@H]2O[C@@]3(C)CC[C@H]4[C@H](C)CC[C@@H]([C@H]1C)[C@@]24OO3
- IC50 (Plasmodium falciparum [5]): 0.071 ng/mL (≈ 0.185 nM)
- IC50 (Plasmodium falciparum [6]): 0.44 ng/mL (≈ 1.14 nM)

Compound: C[C@H]1[C@@H](O[C@H](C)CC(=O)O)O[C@@H]2O[C@@]3(C)CC[C@H]4[C@H](C)CC[C@@H]1[C@@]24OO3
- IC50 (Plasmodium falciparum [5]): 4.42 ng/mL (≈ 11.9 nM)
- IC50 (Plasmodium falciparum [6]): 36.5 ng/mL (≈ 98.4 nM)

Compound: C[C@H]1[C@@H](OCC23CC4CC(CC(C4)C2)C3)O[C@@H]2O[C@@]3(C)CC[C@H]4[C@H](C)CC[C@@H]1[C@@]24OO3
- No. of mice survived (Plasmodium berghei [18]): 5
- No. of mice cured (Plasmodium berghei [13]): 0
- No. of mice cured (Plasmodium berghei [19]): 3
- No. of mice cured (Plasmodium berghei [20]): 0
- IC50 (Plasmodium falciparum [5]): 2.11 ng/mL (≈ 4.88 nM)
- IC50 (Plasmodium falciparum [6]): 2.7 ng/mL (≈ 6.24 nM)

Compound: COC(=O)[C@@H](C)CO[C@H]1O[C@@H]2O[C@@]3(C)CC[C@H]4[C@H](C)CC[C@@H]([C@H]1C)[C@@]24OO3
- IC50 (Plasmodium falciparum [5]): 0.015 ng/mL (≈ 0.039 nM)
- IC50 (Plasmodium falciparum [6]): 0.36 ng/mL (≈ 0.936 nM)

Compound: C=C[C@H]1CN2CC[C@H]1C[C@H]2[C@H](O)c1ccnc2ccc(OC)cc12 [QUININE]
- IC50 (Plasmodium falciparum [5]): 59 ng/mL (≈ 182 nM)
- IC50 (Plasmodium falciparum [6]): 3.61 ng/mL (≈ 11.1 nM)
